Series [1] addresses Translocator protein (Rattus norvegicus, UniProt P16257). In words: Binding affinity to PBR in Sprague-Dawley rat mitochondrial tissue.
Series [2] can be described thus: Binding affinity to PBR in rhesus monkey mitochondrial tissue. Also on record: species or system Macaca mulatta. In outline: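 Mitochondrial fractions (rat, rhesus monkey or human) were incubated with [³H]PK 11195 (0.38 nM final) and eight test-ligand concentrations for 2 h at 4 °C. Samples were filtered on PEI-presoaked GF/B filters, washed with ice-cold buffer and counted. Nonspecific binding was taken at the top inhibitor level (0.1–0.3 µM). Triplicate curves were run in two independent experiments. IC₅₀ was converted to K_i by Cheng–Prusoff, using K_D from homologous PK 11195 displacement.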

Series [3] deals with Translocator protein (Homo sapiens, UniProt P30536). As to the kind of experiment: Binding affinity to PBR in human mitochondrial tissue.
Sequence of Translocator protein (Homo sapiens, UniProt P30536) (P30536 whole entry): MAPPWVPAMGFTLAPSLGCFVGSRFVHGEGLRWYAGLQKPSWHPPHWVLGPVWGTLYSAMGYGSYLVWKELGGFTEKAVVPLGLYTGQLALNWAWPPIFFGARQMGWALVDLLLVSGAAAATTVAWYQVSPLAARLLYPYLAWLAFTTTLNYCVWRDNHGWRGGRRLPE
The subject of series [4] is Plasma. As to the kind of experiment: Drug level in rhesus monkey plasma assessed as cell distribution. It counts as ADME, cell-free, Macaca mulatta.
Series [5] concerns Plasma. As to the kind of experiment: Biodistribution in rat plasma at 1.43 mCi, iv after 30 mins. It counts as ADME, organism-based. Conditions: in vivo, 0.5 h. In outline: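 Rats received the ¹¹C-radioligand iv with varying carrier mass (µg/kg) and were sampled 30 min later. Plasma and brain homogenate were extracted into acetonitrile and analysed by reverse-phase radio-HPLC (C18; MeOH/H₂O/Et₃N, 1.5 mL/min), reporting % radioactivity as unchanged radioligand. Extraction recovery was recorded. Replicate HPLC analyses were run on one sample per rat.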

The nature of series [6]: Stability in monkey whole blood >30 mins. To be noted: rhesus monkey, read-out: Stability. It counts as ADME, tissue-based, Macaca mulatta. In a few lines: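 The radioligand was incubated with monkey blood for >30 min. Radioactivity extracted from the plasma was analysed by radio-HPLC to give the percentage of unchanged radioligand, reported as mean ± SD.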
Series [7] can be described thus: Stability in sodium phosphate buffer at pH 7.4 after 2.5 hrs. It counts as physicochemical. To be noted: read-out: Stability. In a few lines:
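Radioligand stored in 0.15 M sodium phosphate buffer, pH 7.4, for 2.5 h; radiochemical stability measured by radio-HPLC as percent of radioactivity remaining as unchanged radioligand; n = 4.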

The nature of series [8]: Biodistribution in rhesus monkey plasma free fraction of blood. It counts as ADME, organism-based, Macaca mulatta.
The subject of series [9] is Plasma. As to the kind of experiment: Drug level in rhesus monkey plasma. It counts as ADME, cell-free, Macaca mulatta.
The nature of series [10]: Lipophilicity, log D of the compound. It counts as physicochemical. Conditions: octanol/water. In outline: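 The ¹¹C-ligand (~300 µCi) in saline with 5% ethanol was mixed with sodium phosphate buffer (0.15 M, pH 7.4). Six 1 mL aliquots were each vortexed 1 min with buffer-pre-equilibrated n-octanol, centrifuged 1 min, and 200 µL of each phase was γ-counted. Aqueous counts were corrected by radio-HPLC for the unchanged fraction. LogD = log(cpm octanol/corrected cpm aqueous); mean ± SD of six determinations.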

Structures are written as SMILES.

Sequence of Translocator protein (Rattus norvegicus, UniProt P16257) (P16257 whole entry, looked up): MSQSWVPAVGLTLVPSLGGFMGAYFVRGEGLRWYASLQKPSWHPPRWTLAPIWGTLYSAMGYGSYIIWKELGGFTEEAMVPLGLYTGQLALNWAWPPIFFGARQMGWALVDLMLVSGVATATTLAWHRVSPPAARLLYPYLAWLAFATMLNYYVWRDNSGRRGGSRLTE

A word on the Ki: it is a dissociation constant, usually derived from enzyme kinetics or from competition with a known ligand. For `COc1ccc(O[11CH3])c(CN(C(C)=O)c2cc(F)ccc2Oc2ccccc2)c1`, the results for the Ki (at Translocator protein [1]; in [2]; on Translocator protein [3]) were 0.0726 nM, 0.23 nM and 0.242 nM, respectively.

The term fraction unbound denotes free concentration divided by total concentration. What is called logD is the decadic logarithm of the distribution of all forms, ionised or not, between an organic phase and buffer at a given pH. Turning to `CC(=O)N(Cc1ccccc1C(=O)O[11CH3])c1ccccc1Oc1ccccc1`, the figures for the Ki (at Translocator protein [1]; in series [2]; on Translocator protein [3]) were 0.0978 nM, 0.254 nM and 1.4 nM, respectively. For the same molecule, the Drug uptake was found to be 63.3% with Plasma [4], 3.4% in the series with Plasma [5] and 36.7% in the series on Plasma [9]. The remaining at 0.5 h in series [6] is 96.5%. Moreover, in series [7], the remaining at 2.5 h came out at 99.9%. In [8], the free fraction (fraction unbound) came to 0.0015. Also, in series [10], the log distribution coefficient (logD) is 3.9.

For the origin of these results see ChEMBL document CHEMBL1140697, “Synthesis and evaluation in monkey of two sensitive 11C-labeled aryloxyanilide ligands for imaging brain peripheral benzodiazepine receptors in vivo” (J Med Chem, 2008).
